Reference: PMC7003773 (Clinical Pharmacology in Drug Development, 2019)
Read-outs that look alike come from different tables or passages of the source.

Columns and labels:
[1] = Population pharmacokinetic analysis of clinical plasma concentration data; assay type: in vivo, human
Procedure, shortened: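 Plasma sampled 1, 18, 23 and 36–48 h post-infusion. Assayed by LC-MS/MS (0.5–500 µg/mL), sub-0.5 µg/mL values dropped. Modelled in NONMEM with FOCE, log-normal IIV, stepwise covariates (forward P < .01, backward P < .001) and bootstrap uncertainty. T1/2 taken from 100 000 parameter draws.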

[2] = system: Staphylococcus aureus, Streptococcus pyogenes, Streptococcus dysgalactiae, vancomycin-susceptible Enterococcus faecalis; experiment: MIC distributions from 2017 surveillance program; assay type: cell-based; conditions: 2017 surveillance data, United States and Europe, 4 most relevant species
Procedure, shortened: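 Isolates came from the 2017 surveillance program: 70 US medical centers across 9 Census regions and 38 centers in 18 European countries. MICs were determined centrally at one reference laboratory by CLSI M07-A10 (2015) dilution methods. Isolate counts: S. aureus n = 8833, S. pyogenes n = 941, S. dysgalactiae n = 312, vancomycin-susceptible E. faecalis n = 1060. Distributions were plotted as histograms on a log MIC axis.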

S. aureus = conditions: neutropenic murine thigh model; cited from earlier work
[3] = cited from earlier work
serum albumin = conditions: intravenous dose; unchanged by drug concentration, renal impairment or hepatic function; cited from earlier work
[4] = final popPK model, typical value

CN[C@H]1C(=O)N[C@@H]2Cc3ccc(cc3)Oc3cc4cc(c3O[C@@H]3O[C@H](C(=O)O)[C@@H](O)[C@H](O)[C@H]3NC(=O)CCCCCCCCC(C)C)Oc3ccc(cc3Cl)[C@@H](O)[C@@H]3NC(=O)[C@H](NC(=O)[C@@H]4NC(=O)[C@@H](NC2=O)c2cc(cc(O)c2Cl)Oc2cc1ccc2O)c1ccc(O)c(c1)-c1c(O[C@H]2O[C@H](CO)[C@@H](O)[C@H](O)[C@@H]2O)cc(O)cc1[C@@H](C(=O)NCCCN(C)C)NC3=O [dalbavancin]
total volume of distribution ([1]; 3-compartment popPK model): ~15 L | T1/2 ([1]; calculated from 100 000 random samples drawn from mean and covariance of estimated model parameters): 8.77 days | Q2, distributional clearance ([1]; final popPK model, no IIV): 0.288 L/h | Q3, distributional clearance ([1]; final popPK model, no IIV): 2.11 L/h | V1, central volume of distribution [1, 4]: 3.04 L | V2 [1, 4]: 8.78 L | V3 [1, 4]: 3.28 L | rightmost histogram bar of the MIC distributions (highest MIC observed) [2]: 0.25 | 2-log kill target, fAUC/MIC (S. aureus): 111.1 | total volume of distribution (Vd) [3]: ~16 L | total drug clearance ([3]; healthy subjects): approximately 0.04 L/h | fraction of dose excreted as minor metabolite ([3]; healthy volunteers, 1000 mg intravenous dose of dalbavancin, by 42 days postdose): 12% | fraction of dose excreted in the feces ([3]; healthy volunteers, 1000 mg intravenous dose, by 42 days postdose): one‐third | fraction of dose excreted in urine unmodified ([3]; healthy volunteers, 1000 mg intravenous dose): one‐third | terminal half-life ([3]; intravenous): > 14 days | total drug clearance ([3]; patients): ~0.058 L/h | fraction bound to serum albumin / plasma protein (serum albumin): approximately 93%
